Cytotoxicity data for 98 compounds are collected here from ChEMBL document CHEMBL4513216, “Probing the Open Global Health Chemical Diversity Library for Multistage-Active Starting Points for Next-Generation Antimalarials” (ACS Infect Dis, 2020).

SMILES strings stand for the structures.

The nature of this data set: Toxicity liver stage against HepG2, at 10uM. The data set is classed as cell-based. Also on record: test concentration 10 uM, cell line HepG2-A16-CD81EGFP. The conditions noted are these: human, HepG2-A16-CD81EGFP cells; read-out: INHIBITION
Put shortly:
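Uninfected HepG2-A16-CD81EGFP cells, 3 × 10^3 per well, 1536-well, plated on prespotted compound at 10 μM final, parasite-free screening media added to match infected plates; puromycin 10 μM positive, DMSO 0.5% negative; run in parallel with 48 h PbLuc assay at 37 °C, 5% CO2; viability by CellTiter-Glo luminescence, normalized to controls.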
On to `CCOCC1CN(c2ccncn2)Cc2cnn(CC3CC3)c21` (stereo not drawn), for which the cytotoxicity at 10 µM amounted to 6.38%. With `Cc1nnc(Nc2cccc(C3CCCN(Cc4ncc[nH]4)C3)n2)s1` (stereo not drawn) the figure was -5.5%. For `CCCN1CCC(N(Cc2ncc(C)o2)C(C)=O)C1` (stereo not drawn), the cytotoxicity at 10 µM is -13.1%. With `O=C(c1cccn1Cc1cccs1)N1CCN(C2CC2)CC1` the figure was -10.4%; with `CC1CN(C)c2ccccc2CN1C(=O)c1ccc[nH]1` (stereo not drawn), -28.4%. With `O=C(NCc1nncn1-c1ccccc1)C1CC1`, the cytotoxicity at 10 µM is -13.1%.

With `Cc1noc(C)c1CC(=O)N1CCCN(C)c2ccc(Cl)cc21`, the cytotoxicity at 10 µM worked out at 9.71%. With `CS(=O)(=O)N1CCOCC12CCN(Cc1ccc(F)cc1)CC2`, the cytotoxicity at 10 µM is 3.39%. With `COCCN(CCC#N)S(=O)(=O)c1cc(F)ccc1F` the figure was -9.91%; with `O=C(CN1CCOc2ccccc2C1)NCc1cc2n(n1)CCCNC2`, 8.1%.

In the case of `CC(C)Cc1noc(CN(C)C[C@]2(O)CCCN3CCCC[C@@H]32)n1`, the cytotoxicity at 10 µM is -2.36%. With `COCC(=O)N1CCC(c2cc(-c3ccc(N)nc3)cc(C)n2)CC1` the figure was 2.06%.

On to `CS(=O)(=O)N1Cc2ccccc2CC2(CCN(Cc3ccccn3)C2)C1` (stereo not drawn), for which the cytotoxicity at 10 µM is 4.51%. To `CC(C)c1nc2n(n1)CC(NCC(=O)NCCC1=CCCCC1)CC2` (stereo not drawn) belongs -4.76%. To `O=C(Nc1ccc(Cl)cn1)C1CCCN(CCc2ccccn2)C1` (stereo not drawn) belongs 7.33%.

`Cc1cccc(CN2C[C@@H]3CCCO[C@@H]3[C@H](Nc3ccccn3)C2)n1`: the cytotoxicity at 10 µM came out at 0.939%. With `O=C(NCCn1cccc1)C(c1cccnc1)N1CCCC1` (stereo not drawn) the figure was -54.5%; with `N#CCCNC(=O)CSc1ccc(F)cc1F`, 3.94%. To `CC(C)n1cnc(-c2nc(C(=O)N3CCN(C)CC3)c3ccccn23)c1` belongs 8.88%. To `CN(C)C(=O)NC1COC2(CCN(Cc3ccco3)CC2)C1` (stereo not drawn) belongs -72.4%. Regarding `O=C(NCc1cccnc1)C1=NOC2(CCCN(CCO)C2)C1` (stereo not drawn), the cytotoxicity at 10 µM is 5.66%.

Regarding `O[C@@H]1CN(c2nc3ccccc3o2)CC[C@H]1c1ccc2c(c1)OCO2`, the cytotoxicity at 10 µM amounted to 5.36%. To `COc1cc2ncn(CC(=O)NCCCN(C)C)c(=O)c2cc1OC` belongs 10%. Take `O=S(=O)(c1cccs1)N1CCCn2cnc(CO)c2C1`: the cytotoxicity at 10 µM is 5.89%. Take `CN(CCOc1ccccc1)C(=O)Nc1cccn(C)c1=O`: the cytotoxicity at 10 µM was -11.3%.

Consider `COc1ccnc(NC(=O)c2ccsc2)c1`, for which the cytotoxicity at 10 µM is -0.747%.

For the compound `O=C(NCc1ccc(N2CCCC2)nc1)N1CCc2sccc2C1`, the cytotoxicity at 10 µM was -6.87%. With `COc1ccc(C2=CCN(C(=O)CN(C)Cc3ccco3)CC2)cc1` the figure was -6.16%; with `CC(Cn1ccnc1)NC(=O)NCCN1CCc2ccccc2C1` (stereo not drawn), 7.65%; with `Cc1ncsc1CN1C[C@@H]2COC[C@]2(CNC(=O)c2ccco2)C1`, -73.8%. With `CN1CCN(C(=O)Cc2ccsc2)Cc2cccnc21` the figure was -1.16%; with `CC1(C)CN(Cc2ccncc2)CCS1(=O)=O`, -4.95%; with `CS(=O)(=O)N1CCC(C(=O)N2CCC3(CC2)OCCCO3)CC1`, 1.91%.

Turning to `CC(C)OCCN1CCC(Nc2ccc(C#N)cc2F)CC1`, the cytotoxicity at 10 µM was -4.94%. Consider `COc1ccc(NC(C)C(=O)N2CCN(c3ccccc3)CC2)cn1` (stereo not drawn), for which the cytotoxicity at 10 µM is 9.75%. With `O=C(CCN1CCCO1)N1CC[C@@H](c2ccc3ccccc3c2)[C@H](O)C1` the figure was -1.04%. With `Cc1nc(CC(=O)N2CCc3nc(-c4cnccn4)nc(O)c3C2)cs1` the figure was 16.2%.

`COc1c(CNCc2nnc3n2CCCCC3)c(C(C)C)nn1C`: the cytotoxicity at 10 µM amounted to 11.5%. `CCC(NC(=O)Nc1cc(F)c(OC)c(F)c1)c1noc(C)n1` (stereo not drawn): the cytotoxicity at 10 µM was -0.177%. For the compound `COc1c(C2CCCN2C(=O)c2cnc(C)cn2)c(C)nn1C` (stereo not drawn), the cytotoxicity at 10 µM came out at 2.58%.

With `CN(Cc1ccsc1)Cc1nc(-c2ccncc2)no1`, the cytotoxicity at 10 µM amounted to 1.93%.

In the case of `Cc1cn2nc(Sc3nnc(C(C)C)n3C)sc2n1`, the cytotoxicity at 10 µM was found to be 2.3%.

In the case of `CCN(CC)C(=O)[C@@H]1C[C@@H](n2cc(-c3ccccn3)nn2)CN1`, the cytotoxicity at 10 µM was 9.63%. With `CCc1cnc(COc2ccc(OC3CCCCNC3=O)cc2)o1` (stereo not drawn) the figure was 0.318%; with `O=S1(=O)COCCN1Cc1ccc(Cl)c(F)c1`, -11.6%; with `CCc1nc2n(n1)CCCC2Nc1nc(C2CC2)ns1` (stereo not drawn), 3.03%. `Cc1cc(CN(C)C(=O)c2ccnc(N(C)C)c2)no1`: the cytotoxicity at 10 µM was 5.46%.

Take `CCC(=O)N1CCC2(CC1)CNC(=O)c1cc(C)ccc1O2`: the cytotoxicity at 10 µM was -20%. With `Cc1ccc(N2C[C@@H](CN3CCOCC3)[C@@H](CO)C2)nn1` the figure was 7.13%; with `CN(C)CCN(Cc1ccc(Cl)cc1)C(=O)c1ccncc1`, 7.99%; with `NCC1CCCCN1C(=O)Cc1cccc(Br)c1` (stereo not drawn), 0.907%.

Take `O=C(COc1ccc(-n2cccn2)nn1)N1CCCC1`: the cytotoxicity at 10 µM is 1.43%. On to `CC[C@H]1CN(S(C)(=O)=O)CC[C@H]1CC(=O)NCCOC`, for which the cytotoxicity at 10 µM is 2.55%. To `CN(C)c1cc(CNc2cncc(-n3cccn3)n2)ccn1` belongs 6.26%; to `O=C(O)c1c[nH]c2cc(NS(=O)(=O)c3cccc(F)c3F)ccc12`, 5.08%; to `COc1cccc(N2CCC(N3C[C@@H](NC(C)=O)[C@H](C(C)C)C3)CC2)c1`, -9.98%. Take `CCCc1noc(-c2ccc(-n3ncc(C(=O)O)c3C)nc2)n1`: the cytotoxicity at 10 µM was -1.4%. To `Cc1cccc(C(C(=O)NCCc2nc(C)cc(=O)[nH]2)N(C)C)c1` (stereo not drawn) belongs -6.24%; to `Cc1nc[nH]c1CN1CCOC(CCNC(=O)c2ccsc2)C1` (stereo not drawn), -13.1%; to `O=C(CCn1ccnc1)N1CC[C@@H](c2ccc3ccccc3c2)[C@H](O)C1`, -0.288%.

For the compound `CCn1ncc2c1C(COC)N(C(=O)c1cccs1)CC2` (stereo not drawn), the cytotoxicity at 10 µM is -112%.

As to `CO[C@@H]1CCN(S(=O)(=O)N(C)C)[C@@H]2CN(Cc3ccncc3)C[C@@H]21`, the cytotoxicity at 10 µM came out at 15.1%. As to `CN(CC(=O)NCC(F)(F)F)C(=O)c1ccc(C(=O)OC(C)(C)C)cc1`, the cytotoxicity at 10 µM amounted to 0.68%.

As to `COCCOc1ccc(NC(=O)N(C)Cc2ccsc2)cn1`, the cytotoxicity at 10 µM is -2.81%.

With `CC(c1ccc(Br)cc1)N1CCCN(C(N)=O)CC1` (stereo not drawn), the cytotoxicity at 10 µM was determined as 2.1%. To `CCNC(=O)CCN1CCCC1c1cccc2c1OCCO2` (stereo not drawn) belongs -4%. `Cc1noc(C)c1Cc1nc(N(C)C)no1`: the cytotoxicity at 10 µM was determined as 9.21%.

Regarding `COc1ccc(-c2nccn2CC(O)CN2CCCC2)c(F)c1` (stereo not drawn), the cytotoxicity at 10 µM was 2.87%. With `O=C(c1ccc(-c2ccc(O)nc2)s1)N1CCCCC1` the figure was 3.35%. With `N#CCCN(C(=O)CN1CCCC1c1ccccc1Cl)c1ccccc1` (stereo not drawn) the figure was 8.22%.

As to `O=C(NCc1ccncc1)N1CCSCC1CCO` (stereo not drawn), the cytotoxicity at 10 µM was 2.3%. To `CN(Cc1ccncc1)C(=O)Nc1cnn(CC2CCCO2)c1` (stereo not drawn) belongs -0.291%; to `COc1ccc(-n2cnnc2SCC(=O)NC(C)C)cn1`, 14%. To `COCc1cc(NCC(F)(F)F)n2nccc2n1` belongs 17%; to `Cc1ccc(N2CC[C@H]3OCC[C@@]3(C(=O)N3CCCO3)C2)nn1`, -1.22%. With `Cc1ccnc(C2CCN(CCCOc3ccccc3F)C2)n1` (stereo not drawn), the cytotoxicity at 10 µM is 6.04%. To `Cc1ccc2c(n1)N(CCN(C)C)CCN(Cc1c(C)noc1C)C2` belongs 5.74%.

For the compound `Cc1cc(C(=O)NCC(C)C)c2c(C3CCCN3)noc2n1` (stereo not drawn), the cytotoxicity at 10 µM is 7.05%.

`Cc1ncsc1CNC(=O)N(CCCO)C1CCc2ccccc21` (stereo not drawn): the cytotoxicity at 10 µM is -9.99%. To `CC(Nc1ccc(F)cc1)c1nnnn1-c1ccccc1` (stereo not drawn) belongs 1.81%; to `Cc1noc(C)c1CN(C)C(=O)C1CCCCN1CC(C)C` (stereo not drawn), 2.64%. Consider `COCc1nn(CC2CC2)c2c1CN(Cc1ccco1)CC2`, for which the cytotoxicity at 10 µM was determined as 2.35%. With `Cc1ccc(N2CCCc3sc(C(=O)NCC4CCCO4)nc32)nn1` (stereo not drawn) the figure was -1.19%.

With `Cc1ccc(CN2CCC[C@@H]3CN(C(=O)c4ccco4)C[C@@H]32)o1`, the cytotoxicity at 10 µM turned out to be 8.83%.

With `CC(C)c1nc(C(=O)N2C[C@H](C(C)C)[C@@H](N)C2)cs1`, the cytotoxicity at 10 µM is -3.73%. With `O=C(Cc1ccc2c(c1)CCC2)N1CCCC(n2cccn2)C1` (stereo not drawn) the figure was -7.81%. To `CNc1cc(C)nc(C2COCCN2Cc2csc(C)n2)n1` (stereo not drawn) belongs 1.45%. With `CC(C)Oc1ncccc1CNC(=O)c1cc(C2CC2)on1` the figure was -17.7%. Regarding `O=c1c(-c2ccnc(N3CCCC[C@@H]3CO)n2)cnc2sccn12`, the cytotoxicity at 10 µM is -10.3%.

In the case of `COCCOCC(=O)N(Cc1cccc(C)c1)C(C)C`, the cytotoxicity at 10 µM is -12.4%. To `COc1ccc(CN2CC(n3cccn3)C2)cc1F` belongs -0.483%; to `Clc1ccc(-n2nnnc2C2(NCc3ccco3)CCCCC2)cc1`, 15.7%; to `O=C(COc1cccc(F)c1)N1C[C@@H](O)[C@H](N2CCCC2)C1`, -4.22%. With `CN1CCC(Cc2cnc3ccccc3c2)C1` (stereo not drawn) the figure was 1.42%. For the compound `CCOCCC1(C(=O)N2CCCC(c3ncc[nH]3)C2)CCCC1` (stereo not drawn), the cytotoxicity at 10 µM is -1.7%. On to `CC(C)CN(CC(C)C)Cn1ncc2cn(-c3ccccc3)nc2c1=O`, for which the cytotoxicity at 10 µM is 1.42%.

Turning to `Cc1ccc(-c2nc(C(=O)N3CCN(C(=O)N(C)C)CC3)cs2)c(C)c1`, the cytotoxicity at 10 µM is -7.98%. With `O=C(NC1CC1)[C@@H]1CCO[C@@H]2CCN(C3CCCC3)C[C@H]21` the figure was 13.3%.
